High-throughput results from PubChem BioAssay.
Sampled rows, rich in hits. Any-hit rate of the full collection: about 3.7%.
ROMK mod – modulates human ROMK potassium channel activity | P48048 | 2% of 130,000 active | Tet-inducible ROMK, thallium flux fluorescence; actives lie on both sides | B-score at 10 µM;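 active means signal ratio slope over the read window, or its plate-corrected B-score, at least 3 SD from the plate mean, either direction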;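 further: B-score of the F/F0 ratio slope over 7 to 12 s after thallium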
Cl transport mod – modulators of human KCC2 chloride dependent transport | Q9H2X9 | KCC2 cells, thallium flux FluoZin-2 fluorescence | B-score of Tl+ flux slope (higher = more flux/activation; lower = inhibition) at 10 µM | 2.2% of 190,000 active | AID 1456;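 active means thallium flux slope and its plate-corrected score both differing from the plate sample mean at a set confidence after two filtering rounds, in either direction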;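 further: slope of fluorescence scaled to starting intensity during 10 to 20 s after thallium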
Target sequence (Q9H2X9 whole entry, looked up): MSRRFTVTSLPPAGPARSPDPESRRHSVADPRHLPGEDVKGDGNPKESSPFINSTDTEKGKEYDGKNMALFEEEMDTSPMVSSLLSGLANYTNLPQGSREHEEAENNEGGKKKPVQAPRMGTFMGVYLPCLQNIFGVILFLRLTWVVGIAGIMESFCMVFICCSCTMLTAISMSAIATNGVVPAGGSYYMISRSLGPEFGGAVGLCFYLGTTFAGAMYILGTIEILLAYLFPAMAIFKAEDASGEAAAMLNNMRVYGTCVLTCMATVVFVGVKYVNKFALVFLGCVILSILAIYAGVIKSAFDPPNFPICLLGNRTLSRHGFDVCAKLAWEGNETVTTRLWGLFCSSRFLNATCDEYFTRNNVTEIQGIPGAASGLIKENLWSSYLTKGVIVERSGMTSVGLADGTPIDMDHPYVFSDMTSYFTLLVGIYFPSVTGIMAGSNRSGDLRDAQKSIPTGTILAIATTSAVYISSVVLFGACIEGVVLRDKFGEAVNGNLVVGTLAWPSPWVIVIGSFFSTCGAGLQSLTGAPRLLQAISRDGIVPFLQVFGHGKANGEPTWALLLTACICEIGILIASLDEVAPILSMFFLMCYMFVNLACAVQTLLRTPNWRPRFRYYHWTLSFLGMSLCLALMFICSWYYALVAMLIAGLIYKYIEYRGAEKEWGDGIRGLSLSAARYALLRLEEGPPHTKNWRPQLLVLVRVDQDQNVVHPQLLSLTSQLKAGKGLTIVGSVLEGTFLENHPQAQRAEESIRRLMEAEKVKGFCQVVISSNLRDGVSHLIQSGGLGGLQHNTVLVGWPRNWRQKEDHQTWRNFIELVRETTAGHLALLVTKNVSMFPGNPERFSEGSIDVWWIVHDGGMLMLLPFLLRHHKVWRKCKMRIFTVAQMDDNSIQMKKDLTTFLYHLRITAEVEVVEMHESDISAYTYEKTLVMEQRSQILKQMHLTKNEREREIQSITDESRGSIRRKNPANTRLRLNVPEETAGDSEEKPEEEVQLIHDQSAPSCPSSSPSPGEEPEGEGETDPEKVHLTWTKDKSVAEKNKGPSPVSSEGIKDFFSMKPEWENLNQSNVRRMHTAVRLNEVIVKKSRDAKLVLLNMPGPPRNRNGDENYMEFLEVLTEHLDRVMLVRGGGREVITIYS
MT stabilizer – microtubule stabilizers in HeLa cells | HeLa tubulin immunostaining HCS, 24 h; share of cells brighter than vehicle mean+2SD | % tubulin-high responders, % at 10 µM | 0.83% of 200,000 active | AID 2205;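 active means plate Z-score above 3 for both tubulin-high and condensed-nucleus cell shares, with cell loss under 80%, at 10 µM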;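 further: anti alpha tubulin signal scored within the nucleus-defined area of each cell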
b-catenin transl – alters nuclear translocation of beta-catenin in HeLa cells. immunofluorescence imaging. nuclear translocation activity, % at 5 µM. 0.3% of 190,000 active. AID 1665;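 active means nuclear translocation activity above 50% at 5 µM, with a well cell count of 50 or more; inconclusive means wells under 50 cells across six images, flagged as toxic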;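 further: per-cell ratio of nuclear to cytoplasmic median beta-catenin stain intensity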
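Technique: fluorescence imaging of beta-catenin antibody stain plus DAPI / Material: human HeLa cell line / Incubation: compound treatment 24 h, 37°C, 5% CO2 / Read-out basis: % activation of per-cell nuclear versus cytoplasmic median beta-catenin signal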
DTT redox prof – compounds producing H2O2 with reducing agent – biochemical, NIH compound library profiling, artefact control for MLSCN library redox annotation, primary screen; activation, % at 10 µM; 0.03% of 200,000 active; DTT-dependent redox cycling H2O2, phenol red/HRP absorbance; 100% = 100 µM peroxide control, 0% = buffer;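 active means activation of at least 50% relative to the plate's high and low controls in the primary single-dose screen; inactive means activation below 50%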;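 further: compound incubated with DTT at 0.8 mM final as the reducing agent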
KCC2 sec1 – confirmation of human KCC2 transport modulators; shares compounds with Cl transport mod; HEK293-KCC2, thallium flux, FluoZin2 fluorescence; hits give high values; normalised thallium flux (F/F0 slope) at 10 µM; 15% of 3,700 active; AID 1713;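 active means thallium flux slope above the same plate's solvent-only control mean plus 3 SD; inconclusive means the two replicate wells disagree; inactive means no significant difference from solvent-only control wells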
KCC2 bumet counter – thallium flux persisting under bumetanide in KCC2 cells, counter-screen secondary assay; normalized thallium flux at 10 µM; 49% of 3,700 active; HEK293-KCC2 + bumetanide/ouabain, thallium flux FluoZin2; hits give high values; shares compounds with Cl transport mod;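 active means thallium entry rate above the same plate's blocked-transporter control wells by more than 3 SD; inconclusive means the two repeat wells disagree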;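 further: raw slope of fluorescence over initial fluorescence between 10 and 20 s after thallium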
KCC2 sec2 – KCC2 (human) modulation, second secondary assay. normalized thallium flux at 10 µM. 23% of 3,700 active. AID 1715. shares compounds with Cl transport mod. HEK293-KCC2, thallium flux FluoZin2 fluorescence; actives lie on both sides; F/F0 rise rate, 10–20 s post-thallium;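 active means thallium flux slope more than 3 SD above or below the plate's solvent-only control mean, mostly below; inconclusive means the two repeat wells disagreed; inactive means no significant shift from solvent-only controls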
HEK counter1 – parental HEK flux effect, counter-screen. shares compounds with Cl transport mod. HEK293 parental cells, thallium flux FluoZin2, ouabain; baseline-ratio fluorescence slope, 10–20 s after thallium. thallium flux rate (normalised fluorescence) at 10 µM. 46% of 3,700 active;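 active means thallium flux rate significantly above the same plate's solvent-only control wells, beyond their mean plus 3 SD; inconclusive means the two replicate wells gave conflicting results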
KCC2 ouabain – confirmation of human KCC2 modulators with ouabain; raw Tl+ flux slope (below DMSO = inhibition, above = activation) at 10 µM; 48% of 3,700 active; shares compounds with Cl transport mod; HEK293-KCC2, thallium flux FluoZin2 fluorescence; bidirectional: low = inhibitor, high = activator;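 active means thallium flux slope beyond 3 SD from same-plate DMSO control mean in most replicates, usually higher, sometimes lower; inconclusive means repeat tests gave conflicting results; inactive means no significant difference from controls in most replicates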;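 further: slope of initial-normalized fluorescence between seconds 10 and 20 after thallium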
HEK293 Tl flux2 – parental HEK flux effect, counter-screen 2 | shares compounds with Cl transport mod | HEK293 parental, thallium flux FluoZin-2 fluorescence slope | thallium flux slope at 10 µM | 33% of 3,700 active | AID 1718;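 active means thallium flux slope above the same plate's solvent-control mean plus 3 SD in both duplicate wells; inconclusive means duplicate wells that disagreed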;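 further: run without ouabain in cells lacking the KCC2 cotransporter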
Of the large screens only hits and unclear results are named; the others gave an inactive call (follow-up assays come after a bar, where shown).

C=CCn1c(SCC(=O)Nc2cccc3ccccc23)nnc1-c1cnccn1	Cl transport mod -3 (no result: ROMK mod) | KCC2 sec1 inactive | KCC2 bumet counter inconclusive | KCC2 sec2 inactive | HEK counter1 inactive | KCC2 ouabain inactive | HEK293 Tl flux2 inactive
Cc1ccc(Cl)cc1NC(=S)N(CCCN1CCN(C)CC1)Cc1ccco1	none
O=C(Nc1ccn(-c2ccccc2)n1)c1ccc(S(=O)(=O)N2CCCCCC2)cc1	none (no result: Cl transport mod) | KCC2 sec1 inconclusive | KCC2 bumet counter inactive | KCC2 sec2 inactive | HEK counter1 inactive | KCC2 ouabain 0.016 | HEK293 Tl flux2 inactive
Cc1ccc(S(=O)(=O)Cn2nnnc2C(C(C)C)N2CCN(Cc3ccco3)CC2)cc1 (stereo not drawn)	Cl transport mod -2.47 (no result: ROMK mod) | KCC2 sec1 inactive | KCC2 bumet counter inactive | KCC2 sec2 inactive | HEK counter1 inactive | KCC2 ouabain inactive | HEK293 Tl flux2 inactive
C/C(=N\NC(=O)c1cc(C)nc2ccccc12)c1cccs1	none (no result: ROMK mod, MT stabilizer, DTT redox prof)
COc1ccc(OCCN2C(=O)NC(C)(c3ccc(C)cc3)C2=O)cc1 (stereo not drawn)	Cl transport mod 4 (no result: ROMK mod) | KCC2 sec1 inactive | KCC2 bumet counter inactive | KCC2 sec2 inactive | HEK counter1 inactive | KCC2 ouabain inactive | HEK293 Tl flux2 inactive
S=c1[nH]nc(-c2cccs2)n1C1CCCCC1	Cl transport mod 11 (no result: ROMK mod, MT stabilizer, DTT redox prof) | KCC2 sec1 inactive | KCC2 bumet counter 0.016 | KCC2 sec2 inactive | HEK counter1 0.013 | KCC2 ouabain 0.026 | HEK293 Tl flux2 inconclusive
COc1cc(C(=O)NC(=S)N(C)Cc2ccccc2)cc(OC)c1OC	Cl transport mod 11 | KCC2 sec1 0.018 | KCC2 bumet counter 0.051 | KCC2 sec2 inactive | HEK counter1 0.017 | KCC2 ouabain 0.033 | HEK293 Tl flux2 0.012
C(=N\NC1=Nc2cccc3cccc1c23)/c1cccnc1	Cl transport mod -3.8 | KCC2 sec1 inactive | KCC2 bumet counter inconclusive | KCC2 sec2 inactive | HEK counter1 inactive | KCC2 ouabain 0.016 | HEK293 Tl flux2 inactive
COc1cc(C(=O)NC(=S)NNC(=O)c2ccc3c(c2)OCO3)cc(OC)c1OC	Cl transport mod 5.1 (no result: MT stabilizer, DTT redox prof) | KCC2 sec1 inactive | KCC2 bumet counter 0.013 | KCC2 sec2 inactive | HEK counter1 inconclusive | KCC2 ouabain inconclusive | HEK293 Tl flux2 inactive
O=C(/C(C=Nc1ccc(Br)cc1)=C(/O)c1ccco1)C(F)(F)F	none (no result: ROMK mod)
CCOC(=O)/C(C)=N/NC(=O)c1cccc([N+](=O)[O-])c1	Cl transport mod 32 (no result: ROMK mod) | KCC2 sec1 inactive | KCC2 bumet counter 0.026 | KCC2 sec2 0.04 | HEK counter1 0.027 | KCC2 ouabain 0.034 | HEK293 Tl flux2 0.022
Cc1cc(C(=O)CSc2nnc(Cc3ccccc3)o2)c(C)n1Cc1ccc2c(c1)OCO2	none
CCn1c2ccccc2c2cc(NC(=O)COc3ccc(OC)cc3)ccc21	none (no result: ROMK mod, b-catenin transl)
O=C(NC(=S)N1CCN(C/C=C/c2ccccc2)CC1)c1c(F)cccc1F	Cl transport mod 6.8 | KCC2 sec1 0.018 | KCC2 bumet counter 0.042 | KCC2 sec2 inactive | HEK counter1 0.015 | KCC2 ouabain inconclusive | HEK293 Tl flux2 inconclusive
Cc1csc(NC(=O)C2CC(=O)N(Cc3ccco3)C2)n1 (stereo not drawn)	Cl transport mod 2.8 | KCC2 sec1 inactive | KCC2 bumet counter inactive | KCC2 sec2 inactive | HEK counter1 inactive | KCC2 ouabain inactive | HEK293 Tl flux2 inactive
COc1ccccc1C(=O)OCC(=O)Nc1ccc(Cl)cn1	none
Cc1cc(C)n2c(Br)c(CSc3nc4ccccc4s3)nc2n1	Cl transport mod -3.7 | KCC2 sec1 inactive | KCC2 bumet counter inactive | KCC2 sec2 0.027 | HEK counter1 0.0061 | KCC2 ouabain 0.016 | HEK293 Tl flux2 inactive
NC(=O)CSc1nnc(-c2ccc3c(c2)OCO3)o1	none (no result: ROMK mod)
O=C(CCCNC(=O)/C(=C/c1ccc(F)cc1)NC(=O)c1ccccc1)OCc1ccccc1	Cl transport mod -3.2 (no result: ROMK mod) | KCC2 sec1 inactive | KCC2 bumet counter inactive | KCC2 sec2 inactive | HEK counter1 inactive | KCC2 ouabain 0.0178 | HEK293 Tl flux2 inactive
CCCC[N+](CC#Cc1ccccc1)(CCCC)CCCS(=O)(=O)[O-]	none
N#C/C(=C\c1cccc([N+](=O)[O-])c1)C(=O)NCc1ccc(Cl)cc1	none
O=C(O)CC(C(=O)Nc1ccc(F)cc1)C1CCCO1 (stereo not drawn)	none (no result: ROMK mod, MT stabilizer, DTT redox prof)
O=C(NCCN1C(=O)C2C3C=CC(C3)C2C1=O)Nc1ccccc1O (stereo not drawn)	none (no result: ROMK mod, b-catenin transl) | KCC2 sec1 inactive | KCC2 bumet counter inconclusive | KCC2 sec2 inactive | HEK counter1 inactive | KCC2 ouabain inactive | HEK293 Tl flux2 inactive
O=C(NC1CCN(Cc2ccccc2)C1)c1cc(COc2ccc(F)cc2F)on1 (stereo not drawn)	none (no result: Cl transport mod) | KCC2 sec1 inactive | KCC2 bumet counter inactive | KCC2 sec2 inconclusive | HEK counter1 inactive | KCC2 ouabain inactive | HEK293 Tl flux2 inactive
CCOc1cc(OCC)cc(C(=O)NC(=S)Nc2cccc(C(F)(F)F)c2)c1	Cl transport mod 3.34 (no result: ROMK mod) | KCC2 sec1 inactive | KCC2 bumet counter 0.0136 | KCC2 sec2 inactive | HEK counter1 0.0128 | KCC2 ouabain inconclusive | HEK293 Tl flux2 0.0136
O=C(COC(=O)/C=C/C(=O)OCC(=O)Nc1ccccc1F)Nc1ccccc1F	none (no result: ROMK mod, MT stabilizer, DTT redox prof)
CCc1ccc(OCCNC(=O)c2ccccc2SCc2ccccc2)cc1	none (no result: ROMK mod, Cl transport mod) | KCC2 sec1 inactive | KCC2 bumet counter inconclusive | KCC2 sec2 0.024 | HEK counter1 inactive | KCC2 ouabain 0.015 | HEK293 Tl flux2 inactive
Cc1cc(C)c(NC(=O)c2cc(C(=O)O)ccc2C(=O)O)c([N+](=O)[O-])c1	none (no result: Cl transport mod)
Cc1onc(-c2ccccc2Cl)c1C(=O)NC(=S)Nc1ccccc1F	Cl transport mod 54 | KCC2 sec1 0.015 | KCC2 bumet counter 0.099 | KCC2 sec2 inactive | HEK counter1 0.044 | KCC2 ouabain 0.041 | HEK293 Tl flux2 0.013
CCn1c(-c2ccc(C(C)(C)C)cc2)n[nH]c1=S	Cl transport mod 6.8 | KCC2 sec1 inconclusive | KCC2 bumet counter 0.03 | KCC2 sec2 inactive | HEK counter1 inconclusive | KCC2 ouabain 0.032 | HEK293 Tl flux2 inconclusive
COc1ccc(-n2nc(N)c(C(N)=O)n2)cc1	none
